According to PubChem BioAssay:
Activity calls are given as the source filed them.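 Rule for the calls, unless noted: active = viability loss from added drug above about 55%, and viability with drug at most 40%, in both replicates (limit read from the data, passing the limit was not always enough); inconclusive = both conditions met in only one replicate; inactive = neither replicate meets both conditions.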

Key:
[1] = reducers of endogenous Her2 protein level, primary screen, SKBR3 breast tumor cells, AlphaScreen, ATP viability (AID 461;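 active = Her2 level under about 52% in both replicate screens, with viability over 70% of control, limit read from the data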;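 for Her2 level: lower value means less Her2 protein in the cells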;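 for viability: percent of carrier control wells set as 100% viability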); details: 18-24 h, measured here: SKBR3 viability, ATP luminescence, at 10 µM
[2] = biological target: Receptor tyrosine-protein kinase erbB-2 (Homo sapiens) (UniProt P04626); experiment: as above; details: 18-24 h, at 10 µM, stronger effect = lower value
[3] = SK-BR-3 cell growth inhibitors, pilot screen, 24 h, human (AID 572;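 active = viability at or below 10% of carrier control in both of two separate runs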;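 note: compound exposure lasted between 18 and 24 h rather than exactly 24 h; 100% = carrier-treated control wells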); details: SK-BR-3 viability, CellTiter-Glo luminescence, at 10 µM, stronger effect = lower value
[4] = HUVEC growth inhibition – cell-based, human, primary screen (AID 575;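 active = viability at or below 30% in both replicate assays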;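 note: 100% = median of untreated cell wells with 0.1% DMSO on each plate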); details: HUVEC proliferation, CellTiter-Glo luminescence, 72 h; at 10 µM; stronger effect = lower value
Summary of the method: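 Test system: primary human umbilical vein endothelial cells; medium: endothelial basal medium with 2% FBS plus growth supplements; dosing: 10 µM compound only; times: 72 h treatment at 37 °C; signal: CTG luminescence; read-out: % viability relative to median vehicle-well signal on each plate; control set: vehicle and MePR control wells; plate: 384-well, collagen-coated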

[5] = growth inhibitors of H69AR lung tumor, primary screen, human, duplicate replicates (AID 580;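 active = viability at or under a set limit in both replicates, limit being median viability minus 3 SD, cut at about 48% in these data, passing the limit was not always enough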;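 note: 100% = mean luminescence of untreated wells and 0% = no signal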); details: H69AR lung tumor cells viability, ATP luminescence, 72 h; at 10 µM; stronger effect = lower value
[6] = reversal of MRP1-mediated doxorubicin resistance, pilot screen, H69AR cells, doxorubicin co-treatment (AID 601); details: CellTiter-Glo, 72 h, at 10 µM; for differential viability (reversal): stronger effect = higher value
[7] = 384-well plate pilot, post-Golgi transport modulator project, inhibition of yeast transport mutant growth (AID 636; in the data active = inhibition above about 31%); details: absorbance 615 nm, about 18 h, stronger effect = higher value
[8] = growth suppression of yeast trafficking mutant, preliminary HTS, modulators of trafficking downstream of Golgi apparatus project, 1536-format plate, OD 615 nm (AID 637; in the data active = inhibition above about 30%); details: yeast transport mutant growth, absorbance 615 nm, 18 h; stronger effect = higher value
[9] = H69AR cells + 2 uM doxorubicin, measured here: viability with 2 uM doxorubicin, stronger effect = lower value
[10] = H69AR cells, compound alone cytotoxicity

Receptor tyrosine-protein kinase erbB-2 (Homo sapiens), sequence (P04626 whole entry, looked up): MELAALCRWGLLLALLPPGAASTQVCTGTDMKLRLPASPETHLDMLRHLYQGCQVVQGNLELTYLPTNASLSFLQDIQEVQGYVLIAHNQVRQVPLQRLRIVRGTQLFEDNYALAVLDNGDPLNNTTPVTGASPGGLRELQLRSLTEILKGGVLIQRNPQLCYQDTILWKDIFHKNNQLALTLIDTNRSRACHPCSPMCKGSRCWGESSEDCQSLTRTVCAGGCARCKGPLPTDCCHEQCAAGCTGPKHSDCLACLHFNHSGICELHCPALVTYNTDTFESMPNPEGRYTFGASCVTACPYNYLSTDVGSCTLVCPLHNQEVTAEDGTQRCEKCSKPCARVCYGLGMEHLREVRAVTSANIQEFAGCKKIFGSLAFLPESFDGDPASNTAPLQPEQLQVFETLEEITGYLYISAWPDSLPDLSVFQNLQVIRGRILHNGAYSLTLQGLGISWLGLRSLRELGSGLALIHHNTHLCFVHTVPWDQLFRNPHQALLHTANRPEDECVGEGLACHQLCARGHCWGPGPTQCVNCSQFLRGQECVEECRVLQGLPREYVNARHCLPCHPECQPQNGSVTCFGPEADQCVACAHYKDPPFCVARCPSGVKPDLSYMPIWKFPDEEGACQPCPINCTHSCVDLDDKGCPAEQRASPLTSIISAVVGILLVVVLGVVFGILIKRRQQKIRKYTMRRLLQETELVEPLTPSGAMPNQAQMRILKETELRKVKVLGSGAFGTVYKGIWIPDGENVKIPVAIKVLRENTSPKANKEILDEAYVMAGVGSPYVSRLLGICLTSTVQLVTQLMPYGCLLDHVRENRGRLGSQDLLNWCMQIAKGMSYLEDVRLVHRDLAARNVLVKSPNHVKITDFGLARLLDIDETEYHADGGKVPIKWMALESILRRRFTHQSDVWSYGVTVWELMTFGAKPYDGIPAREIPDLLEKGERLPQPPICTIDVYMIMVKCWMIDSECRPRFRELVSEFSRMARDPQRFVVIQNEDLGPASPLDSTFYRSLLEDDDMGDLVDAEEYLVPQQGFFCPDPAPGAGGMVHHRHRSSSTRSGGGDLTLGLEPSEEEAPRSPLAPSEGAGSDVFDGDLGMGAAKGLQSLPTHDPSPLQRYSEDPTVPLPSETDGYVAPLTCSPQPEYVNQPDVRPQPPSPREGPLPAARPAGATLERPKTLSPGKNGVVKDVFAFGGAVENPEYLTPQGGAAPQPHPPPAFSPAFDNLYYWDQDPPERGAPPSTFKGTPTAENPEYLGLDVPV

SMILES | viability [1] [%] | Her2 level [2] | viability [3] | viability [4] | viability [5] | differential viability (reversal) ([6]; H69AR cells + 2 uM doxorubicin) | viability [6, 9] [%] | viability [6, 10] [%] | inhibition [7] | inhibition [8]
COc1ccccc1OC(=O)c1ccc(SC)cc1OC | 83 | 88% (inactive) | 83% (inactive) | 98.4% (inactive) | 94.1% (inactive) | 2.65% (inactive) | 91.4 | 94.1 | 1.05% (inactive) | -5.97% (inactive)
Cc1ccc(C)c(-n2c(Cc3cc(=O)[nH]c(=O)[nH]3)nnc2SCC(=O)NCc2ccco2)c1 | 131 | 142% (inactive) | 131% (inactive) | 100% (inactive) | 102% (inactive) | 13.3% (inactive) | 89 | 102 | -6% (inactive) | -5% (inactive)
COc1ccccc1C(=O)Nc1nc2ccc(S(C)(=O)=O)cc2s1 | 89.5 | 78% (inactive) | 89.5% (inactive) | 93.5% (inactive) | 79.5% (inactive) | -6.1% (inactive) | 85.6 | 79.5 | 0.64% (inactive) | -1% (inactive)
O=C(Cn1ccc2ccccc2c1=O)NCCC(=O)N1CCN(C2CCCCC2)CC1 | 99.5 | 86.5% (inactive) | 99.5% (inactive) | 96.6% (inactive) | 104% (inactive) | 22.2% (inactive) | 81.7 | 104 | -3.2% (inactive) | 2.13% (inactive)
COc1ccc(-n2c(=O)cc(N3CCN(Cc4ccccc4)CC3)[nH]c2=O)cc1 | 87 | 105% (inactive) | 87% (inactive) | 94% (inactive) | 92.7% (inactive) | -17.5% (inactive) | 110 | 92.7 | 0.26% (inactive) | -4% (inactive)
CCN(CC)c1ccc2c(C)c(-c3ccc(N)cc3)c(=O)oc2c1 | 96.5 | 84.5% (inactive) | 96.5% (inactive) | 60.4% (inactive) | 61.8% (inactive) | -9.77% (inactive) | 71.6 | 61.8 | -7.33% (inactive) | 12.3% (inactive)
Cn1cnnc1Sc1nc2c(c(=O)n(C)c(=O)n2C)n1C | 87 | 98.5% (inactive) | 87% (inactive) | 107% (inactive) | 102% (inactive) | 5.7% (inactive) | 96.5 | 102 | -0.79% (inactive) | -9.09% (inactive)
Cc1cc(NC(=O)CSc2nnc(C3CC3)n2C)no1 | 91 | 80% (inactive) | 91% (inactive) | 92.4% (inactive) | 100% (inactive) | 0.235% (inactive) | 100 | 100 | -0.53% (inactive) | -2.91% (inactive)
Cc1ccc(CNC(=O)C2CC(=O)OC23CCCC3)c(C)c1 (stereo not given) | 86 | 100% (inactive) | 86% (inactive) | 96.5% (inactive) | 106% (inactive) | 12.3% (inactive) | 94.1 | 106 | -5.89% (inactive) | 3.17% (inactive)
COCc1nnc(NS(=O)(=O)c2ccc(Br)cc2)s1 | 99.5 | 92% (inactive) | 99.5% (inactive) | 108% (inactive) | 91.3% (inactive) | -4.46% (inactive) | 95.8 | 91.3 | -5.2% (inactive) | -1.75% (inactive)
CN(C(=O)c1ccc(S(=O)(=O)NC2CCCC2)cc1)C1CCCCC1 | 101 | 87% (inactive) | 101% (inactive) | 103% (inactive) | 102% (inactive) | 9.82% (inactive) | 92.3 | 102 | -3.38% (inactive) | -7.54% (inactive)
Cn1c(=O)cc(SCC(=O)NCC2CCCO2)c2ccc(Cl)cc21 (stereo not given) | 88.5 | 88% (inactive) | 88.5% (inactive) | 89% (inactive) | 85.1% (inactive) | -4% (inactive) | 89.1 | 85.1 | -0.26% (inactive) | -3.71% (inactive)
COc1ccc(NC(=O)CCNC(=O)Cn2ccc3ccccc3c2=O)c(OC)c1 | 101 | 91% (inactive) | 101% (inactive) | 108% (inactive) | 103% (inactive) | 14.4% (inactive) | 88.1 | 103 | -7.97% (inactive) | 7.17% (inactive)
O=C1CN(C(=O)COC(=O)C23CC4CC(CC(O)(C4)C2)C3)c2ccccc2N1 | 115 | 85.5% (inactive) | 115% (inactive) | 104% (inactive) | 96.6% (inactive) | 10.6% (inactive) | 86.1 | 96.6 | -7.97% (inactive) | 3.65% (inactive)
CCOC(=O)c1ccc(NS(=O)C23CC4CC(CC(C4)C2)C3)cc1 (stereo not given) | 95.5 | 82% (inactive) | 95.5% (inactive) | 74% (inactive) | 87.6% (inactive) | -4.57% (inactive) | 92.2 | 87.6 | -7.57% (inactive) | 3.28% (inactive)
CCOC(=O)c1sc2nc3c(cc2c1N)COC(C)(C)C3 | 97 | 92% (inactive) | 97% (inactive) | 111% (inactive) | 98.4% (inactive) | 3.91% (inactive) | 94.5 | 98.4 | -6.4% (inactive) | -3.23% (inactive)
CC(C)CN(CC(C)C)C(=O)C12CCC(C)(C(=O)C1)C2(C)C (stereo not given) | 74 | 103% (inactive) | 74% (inactive) | 110% (inactive) | 96.8% (inactive) | 12.3% (inactive) | 84.4 | 96.8 | 1.33% (inactive) | -7.62% (inactive)
CCn1c(CCNC(=O)c2cccs2)nnc1SCC(=O)c1ccc(OC)cc1 | 106 | 138% (inactive) | 106% (inactive) | 95.7% (inactive) | 97.4% (inactive) | -5.32% (inactive) | 103 | 97.4 | -1.71% (inactive) | -0.33% (inactive)
Cc1cc(C)nc(N2CCC(C(=O)Nc3ccc4c(c3)CCC4)CC2)n1 | 81.5 | 85% (inactive) | 81.5% (inactive) | 54.9% (inactive) | 103% (inactive) | 7.34% (inactive) | 96 | 103 | -4.74% (inactive) | -2.67% (inactive)
C/C(=C\C(=O)c1ccc(F)cc1)Nc1ccc(N2CCOCC2)cc1 | 89.5 | 97% (inactive) | 89.5% (inactive) | 114% (inactive) | 90.9% (inactive) | 1.85% (inactive) | 89.1 | 90.9 | -4.4% (inactive) | -0.65% (inactive)
O=C(NCCc1ccccc1)C1CCCN(S(=O)(=O)c2cccs2)C1 (stereo not given) | 89 | 91% (inactive) | 89% (inactive) | 112% (inactive) | 93.8% (inactive) | 7.11% (inactive) | 86.7 | 93.8 | 1.79% (inactive) | -0.33% (inactive)
CC1CCCN(C(=O)CN2CCN(C(=O)c3ccco3)CC2)C1 (stereo not given) | 95.5 | 89.5% (inactive) | 95.5% (inactive) | 91.2% (inactive) | 93.2% (inactive) | 11.7% (inactive) | 81.6 | 93.2 | -4.13% (inactive) | -1.8% (inactive)
CCCCOC(=O)Cn1c(=N)n(CCN2CCOCC2)c2ccccc21 | 77 | 102% (inactive) | 77% (inactive) | 85.4% (inactive) | 95.5% (inactive) | 16.3% (inactive) | 79.2 | 95.5 | -7.47% (inactive) | 0.16% (inactive)
CN(CC(=O)N1CCN(C2CCCCC2)CC1)S(=O)(=O)c1cccc2nsnc12 | 88 | 83% (inactive) | 88% (inactive) | 107% (inactive) | 97.2% (inactive) | 5.6% (inactive) | 91.5 | 97.2 | -4.53% (inactive) | 6.23% (inactive)
Cc1ccccc1C(=O)NC1CCN(Cc2nnnn2Cc2ccccc2)CC1 | 93.5 | 78% (inactive) | 93.5% (inactive) | 91.3% (inactive) | 98.2% (inactive) | 2.56% (inactive) | 95.6 | 98.2 | -4.46% (inactive) | 3.49% (inactive)
COc1ccc(CNC(=O)C(c2ccco2)N(Cc2cccs2)C(=O)Cc2cccs2)cc1 (stereo not given) | 96.5 | 86.5% (inactive) | 96.5% (inactive) | 67.5% (inactive) | 72.5% (inactive) | 8.17% (inactive) | 64.3 | 72.5 | -1.95% (inactive) | -4.29% (inactive)
Brc1ccc2[nH]ncc2c1 | 101 | 78% (inactive) | 101% (inactive) | 110% (inactive) | 91.6% (inactive) | 0.11% (inactive) | 91.5 | 91.6 | -2.5% (inactive) | 1.43% (inactive)
COc1ccccc1-c1nnc(SCC(=O)N2CC(C)CC(C)C2)o1 (stereo not given) | 80.5 | 81.5% (inactive) | 80.5% (inactive) | 77.4% (inactive) | 78.1% (inactive) | -5.03% (inactive) | 83.2 | 78.1 | -5% (inactive) | -5% (inactive)
